Calls of active or inactive are those of the source. How the calls were made is not given here.
Assays:
[1] = test system: HCT-116; experiment: Cytostatic activity against p53-deficient human HCT116 cells after 72 hrs by MTT assay; assay type: functional, cell-based; details: HCT-116, 72 h
Procedure, shortened: (§1)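 IC50 is the concentration that cuts cell growth by 50%, read by quantitative metabolic MTT staining after a 3-day treatment. The resistant sublines were made by raising the concentration of the cytotoxic drug step by step. CEM-DNR-bulk (daunorubicin-selected) stably overexpresses mrp-1. K562-TAX (paclitaxel-selected) expresses only mdr-1. HCT116p53−/− carries null p53 alleles. BJ and MRC-5 are nonmalignant fibroblasts.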

[2] = test system: Hepatitis C virus; experiment: Antiviral activity against Hepatitis C virus subtype 2a infected in human HuH7 cells; assay type: functional, organism-based, Hepacivirus hominis; details: genotype 2a, Huh-7
[3] = test system: Staphylococcus haemolyticus; experiment: Antibacterial activity against methicillin-resistant Staphylococcus haemolyticus A/16568 after 24 hrs; assay type: functional, organism-based
[4] = test system: Hepatitis C virus; experiment: Antiviral activity against Hepatitis C virus subtype 1b infected in human HuH7 cells; assay type: functional, organism-based, Hepacivirus hominis; details: genotype 1b, Huh-7
[5] = test system: Pseudomonas aeruginosa; experiment: Antibacterial activity against multi-resistant Pseudomonas aeruginosa A/16575 after 24 hrs; assay type: functional, organism-based
[6] = test system: Escherichia coli; experiment: Antibacterial activity against multi-resistant Escherichia coli C/16702 after 24 hrs; assay type: functional, organism-based
[7] = test system: Staphylococcus aureus; experiment: Antibacterial activity against Staphylococcus aureus CCM 3953 after 24 hrs; assay type: functional, organism-based
[8] = test system: Candida tropicalis; experiment: Antifungal activity against Candida tropicalis after 48 hrs; assay type: functional, organism-based
[9] = Cytostatic activity against human CEM-DNR-bulk cells after 72 hrs by MTT assay; assay type: functional, cell-based; procedure, shortened: as §1
[10] = test system: HCT-116; experiment: Cytostatic activity against human HCT116 cells after 72 hrs by MTT assay; assay type: functional, cell-based; details: HCT-116, 72 h; procedure, shortened: as §1
[11] = Antiproliferative activity against human HeLaS3 cells after 72 hrs by XTT assay; assay type: functional, cell-based; details: HeLa S3, 72 h
Procedure, shortened: (§2)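 Antiproliferative test on HL-60 promyelocytic leukemia and HeLa S3 cervical carcinoma cells growing in liquid suspension.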

[12] = test system: Candida parapsilosis; experiment: Antifungal activity against Candida parapsilosis after 48 hrs; assay type: functional, organism-based
[13] = test system: Staphylococcus aureus; experiment: Antibacterial activity against methicillin-resistant Staphylococcus aureus MRSA 4591 after 24 hrs; assay type: functional, organism-based
[14] = test system: MRC5; experiment: Cytostatic activity against human MRC5 cells after 72 hrs by MTT assay; assay type: ADME, cell-based; details: MRC5, 72 h; procedure, shortened: as §1
[15] = test system: Pichia kudriavzevii; experiment: Antifungal activity against Candida crusei after 48 hrs; assay type: functional, organism-based
[16] = test system: Pseudomonas aeruginosa; experiment: Antibacterial activity against Pseudomonas aeruginosa CCM 3955 after 24 hrs; assay type: functional, organism-based
[17] = Cytotoxicity against human HuH7 cells infected with Hepatitis C virus subtype 1b; assay type: cell-based, Huh-7
[18] = test system: A549; experiment: Cytostatic activity against human A549 cells after 72 hrs by MTT assay; assay type: functional, cell-based; details: A549, 72 h; procedure, shortened: as §1
[19] = test system: Escherichia coli; experiment: Antibacterial activity against Escherichia coli CCM 3954 after 24 hrs; assay type: functional, organism-based
[20] = test system: K562; experiment: Cytostatic activity against human K562 cells after 72 hrs by MTT assay; assay type: functional, cell-based; details: K562, 72 h; procedure, shortened: as §1
[21] = test system: BJ; experiment: Cytostatic activity against human BJ cells after 72 hrs by MTT assay; assay type: ADME, cell-based; procedure, shortened: as §1
[22] = test system: K562; experiment: Cytostatic activity against paclitaxel-resistant human K562 cells after 72 hrs by MTT assay; assay type: functional, cell-based; details: K562, 72 h; procedure, shortened: as §1
[23] = test system: Candida albicans; experiment: Antifungal activity against Candida albicans after 48 hrs; assay type: functional, organism-based
[24] = test system: CCRF-CEM; experiment: Cytostatic activity against human CCRF-CEM cells after 72 hrs by MTT assay; assay type: functional, cell-based; procedure, shortened: as §1
[25] = Cytotoxicity against human HuH7 cells infected with Hepatitis C virus subtype 2a; assay type: cell-based, Huh-7
[26] = test system: Enterococcus faecalis; experiment: Antibacterial activity against Enterococcus faecalis CCM 4224 after 24 hrs; assay type: functional, organism-based
[27] = test system: HL-60; experiment: Antiproliferative activity against human HL60 cells after 72 hrs by XTT assay; assay type: functional, cell-based; details: HL-60, 72 h; procedure, shortened: as §2
[28] = test system: HepG2; experiment: Antiproliferative activity against human HepG2 cells after 72 hrs by XTT assay; assay type: functional, cell-based; details: HepG2, 72 h

Compound | IC50 [1] [µM] | Activity [3] | EC50 [4] [µM] | Activity [5] | Activity [6] | Activity [7] | Activity [8] | IC50 [9] [µM] | IC50 [10] [µM] | IC50 [11] [µM] | Activity [12] | Activity [13] | IC50 [14] [µM] | Activity [15] | Activity [16] | CC50 [17] [µM] | IC50 [18] [µM] | Activity [19] | IC50 [20] [µM] | IC50 [21] [µM] | further results
Nc1ncnc2c1c(-c1ccco1)cn2[C@@H]1O[C@H](CO)[C@@H](O)[C@H]1O | 0.17 | inactive | > 44 | inactive | inactive | inactive | inactive | 0.21 | 0.03 | 0.05 | inactive | inactive | 36.5 | inactive | inactive | > 44 | 0.03 | inactive | 0.04 | 18.3 | EC50 [2]: > 44 µM; IC50 [22]: 0.05 µM; Activity [23]: inactive; IC50 [24]: 0.04 µM; CC50 [25]: > 44 µM; Activity [26]: inactive
Nc1nc2c(c(-c3cccs3)cn2[C@@H]2O[C@H](CO)[C@@H](O)[C@H]2O)c(=O)[nH]1 | 19.8 | inactive | 18.8 | inactive | inactive | inactive | inactive | > 20 | > 20 | > 20 | inactive | inactive | > 100 | inactive | inactive | > 44 | > 20 | inactive | > 20 | > 100 | IC50 [27]: > 20 µM; IC50 [22]: 16.8 µM; Activity [23]: inactive; IC50 [24]: > 20 µM; IC50 [28]: > 20 µM; Activity [26]: inactive
C#Cc1cn([C@@H]2O[C@H](CO)[C@@H](O)[C@H]2O)c2nc(C)nc(N)c12 | > 20 | inactive | 8 | inactive | inactive | inactive | inactive | 12.6 | > 20 | > 20 | inactive | inactive | > 100 | inactive | inactive | > 44 | > 20 | inactive | > 20 | > 100 | IC50 [27]: > 20 µM; IC50 [22]: 3.29 µM; Activity [23]: inactive; IC50 [24]: > 20 µM; IC50 [28]: > 20 µM; Activity [26]: inactive
COc1nc(N)nc2c1c(-c1ccoc1)cn2[C@@H]1O[C@H](CO)[C@@H](O)[C@H]1O | > 20 | inactive | 19.7 | inactive | inactive | inactive | inactive | > 20 | > 20 | > 20 | inactive | inactive | > 100 | inactive | inactive | > 44 | > 20 | inactive | > 20 | > 100 | IC50 [27]: > 20 µM; IC50 [22]: > 20 µM; Activity [23]: inactive; IC50 [24]: > 20 µM; IC50 [28]: > 20 µM; Activity [26]: inactive
COc1nc(N)nc2c1c(-c1ccco1)cn2[C@@H]1O[C@H](CO)[C@@H](O)[C@H]1O | > 20 | inactive | 2.44 | inactive | inactive | inactive | inactive | > 20 | > 20 | > 20 | inactive | inactive | 89.7 | inactive | inactive | > 44 | > 20 | inactive | > 20 | > 100 | IC50 [27]: > 20 µM; IC50 [22]: > 20 µM; Activity [23]: inactive; IC50 [24]: > 20 µM; IC50 [28]: > 20 µM; Activity [26]: inactive
Nc1nc(N)c2c(-c3ccoc3)cn([C@@H]3O[C@H](CO)[C@@H](O)[C@H]3O)c2n1 | > 20 | inactive | 21.3 | inactive | inactive | inactive | inactive | > 20 | > 20 | > 20 | inactive | inactive | > 100 | inactive | inactive | > 44 | > 20 | inactive | > 20 | > 100 | IC50 [27]: > 20 µM; IC50 [22]: > 20 µM; Activity [23]: inactive; IC50 [24]: > 20 µM; IC50 [28]: > 20 µM; Activity [26]: inactive
COc1nc(N)nc2c1c(-c1ccsc1)cn2[C@@H]1O[C@H](CO)[C@@H](O)[C@H]1O | > 20 | inactive | 14.5 | inactive | inactive | inactive | inactive | > 20 | > 20 | > 20 | inactive | inactive | > 100 | inactive | inactive | > 44 | > 100 | inactive | > 20 | > 100 | IC50 [27]: > 20 µM; IC50 [22]: > 20 µM; Activity [23]: inactive; IC50 [24]: > 20 µM; IC50 [28]: > 20 µM; Activity [26]: inactive
COc1nc(N)nc2c1c(-c1cccs1)cn2[C@@H]1O[C@H](CO)[C@@H](O)[C@H]1O | > 20 | inactive | 6.07 | inactive | inactive | inactive | inactive | > 20 | > 20 | > 20 | inactive | inactive | > 100 | inactive | inactive | > 44 | > 20 | inactive | > 20 | 99.9 | IC50 [27]: > 20 µM; IC50 [22]: > 20 µM; Activity [23]: inactive; IC50 [24]: > 20 µM; IC50 [28]: > 20 µM; Activity [26]: inactive
Nc1nc(N)c2c(-c3ccco3)cn([C@@H]3O[C@H](CO)[C@@H](O)[C@H]3O)c2n1 | > 20 | inactive | 12.5 | inactive | inactive | inactive | inactive | > 20 | > 20 | > 20 | inactive | inactive | > 100 | inactive | inactive | > 44 | > 20 | inactive | > 20 | > 100 | IC50 [27]: > 20 µM; IC50 [22]: > 20 µM; Activity [23]: inactive; IC50 [24]: > 20 µM; IC50 [28]: > 20 µM; Activity [26]: inactive
Nc1nc(N)c2c(-c3cccs3)cn([C@@H]3O[C@H](CO)[C@@H](O)[C@H]3O)c2n1 | > 20 | inactive | 10 | inactive | inactive | inactive | inactive | > 20 | > 20 | > 20 | inactive | inactive | > 100 | inactive | inactive | > 44 | > 20 | inactive | > 20 | > 100 | IC50 [27]: > 20 µM; IC50 [22]: > 20 µM; Activity [23]: inactive; IC50 [24]: > 20 µM; IC50 [28]: > 20 µM; Activity [26]: inactive

Source: ChEMBL document CHEMBL3124843, “Synthesis, cytostatic, antimicrobial, and anti-HCV activity of 6-substituted 7-(het)aryl-7-deazapurine ribonucleosides” (J Med Chem, 2014)
